Assay [1] is described as follows: Displacement of [3H]-(+)-MK-801 from NMDA receptor PCP binding site in pig brain cortex membranes after 120 mins by microbeta scintillation counting method. The class given is cell membranes, Sus scrofa. (Loss of bound radioactivity is the signal in a displacement assay; it reports binding, not function.)
Assay [2] addresses T1, Sigma intracellular receptor 2 (Rattus norvegicus, UniProt Q5U3Y7).
T1 sequence (Q5U3Y7 whole entry): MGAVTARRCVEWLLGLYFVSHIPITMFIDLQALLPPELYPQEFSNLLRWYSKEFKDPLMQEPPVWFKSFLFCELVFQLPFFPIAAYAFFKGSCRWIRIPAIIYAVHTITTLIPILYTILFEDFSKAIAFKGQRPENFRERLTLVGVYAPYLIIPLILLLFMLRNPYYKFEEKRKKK
Description: Displacement of [3H]DTG from sigma-2 receptor in rat liver membranes after 120 mins by microbeta scintillation counting method. The class given is cell membranes, Membrane.

The target in assay [3] is 3-beta-hydroxysteroid-Delta(8),Delta(7)-isomerase (Homo sapiens) (UniProt Q15125). Description: Inhibition of sterol-delta8/delta7-isomerase in human HL60 cells assessed as accumulation of cholesta-8,14-dienol at 50 uM after 24 hrs. The class given is cell-based. Summed up: (§1)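 HL-60 cells were screened for inhibition of post-squalene cholesterol-biosynthesis enzymes. Sterol pattern was checked at 1 µM test concentration, and cholesta-8,14-dienol accumulation was examined at 50 µM.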

Assay [4] has the same target. The assay is described as follows: Inhibition of sterol-delta8/delta7-isomerase in human HL60 cells assessed as change in sterol pattern at 1 uM after 24 hrs. The class given is cell-based. Summed up:
as §1

Assay [5] has as its system Yarrowia lipolytica. The assay is described as follows: Inhibition of Yarrowia lipolytica DSM 1345 sterol-delta8/delta7-isomerase assessed as change in sterol pattern at 4 ug/ml after 48 hrs by GC-MS analysis. Summed up: (§2)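 Cellular assay in the model yeast Yarrowia lipolytica, with compounds at 4 µg/mL. Both growth and the sterol pattern were monitored as read-outs of fungal sterol-Δ8/Δ7-isomerase inhibition.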

Assay [6] concerns Yarrowia lipolytica. The assay is described as follows: Growth inhibition of Yarrowia lipolytica DSM 1345 at 4 ug/ml. Type of assay: functional. The gist of the method:
as §2

Assay [7] has as its target Sigma non-opioid intracellular receptor 1 (Cavia porcellus, UniProt Q60492). The assay is described as follows: Displacement of [3H]-(+)-pentazocine from sigma-1 receptor in guinea pig brain membranes after 120 mins by microbeta scintillation counting method. Type of assay: cell membranes, Membrane.
For assay [8], the target named is T2, Sigma intracellular receptor 2 (Rattus norvegicus) (UniProt Q5U3Y7).
T2 sequence (whole entry): T1 sequence (Q5U3Y7 whole entry)
The assay is described as follows: Displacement of [3H]DTG from sigma-2 receptor in rat liver membranes at 1 uM after 120 mins by microbeta scintillation counting method relative to control. Type of assay: cell membranes. The following applies: Membrane. The gist of the method: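 Rat liver homogenate was the receptor source, labelled with [³H]-di-o-tolylguanidine. Excess (+)-pentazocine was added to mask σ1 sites.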

SMILES strings stand for the structures. pIC50, pKi: −log10 of the molar value. Active and inactive are the calls of the source. No cut-off for these calls is given here.

3-beta-hydroxysteroid-Delta(8),Delta(7)-isomerase (Homo sapiens), sequence (Q15125 whole entry): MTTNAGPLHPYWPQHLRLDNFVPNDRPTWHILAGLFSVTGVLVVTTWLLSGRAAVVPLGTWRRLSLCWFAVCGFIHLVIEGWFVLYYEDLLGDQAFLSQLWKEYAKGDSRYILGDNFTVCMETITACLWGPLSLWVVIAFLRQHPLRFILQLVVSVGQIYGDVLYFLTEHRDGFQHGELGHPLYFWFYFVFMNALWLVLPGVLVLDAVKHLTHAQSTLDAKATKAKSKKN
Sigma non-opioid intracellular receptor 1, sequence (Q60492 whole entry): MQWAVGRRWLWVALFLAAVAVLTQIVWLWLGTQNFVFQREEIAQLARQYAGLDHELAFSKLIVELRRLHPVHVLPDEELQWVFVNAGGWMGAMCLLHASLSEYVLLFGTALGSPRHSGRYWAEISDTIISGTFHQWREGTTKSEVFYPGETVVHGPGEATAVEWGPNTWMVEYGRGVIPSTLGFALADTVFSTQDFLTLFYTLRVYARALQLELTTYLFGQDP

Regarding `OCC[C@H]1Cc2ccccc2C2(CCN(CC3CCCCC3)CC2)O1`, the pIC50 in assay [1] is under 5.00. In assay [2], this compound showed a pKi of 6.29.

In the case of `COC(=O)CC1Cc2ccccc2C(CCN2CCC(c3ccccc3)CC2)O1` (racemic), in assay [3], the inhibition entry was “Active”. The inhibition entry (in assay [4]; with Yarrowia lipolytica [5]) was “inactive” throughout. Further, in the assay with Yarrowia lipolytica [6], the “growth inhibition (GI)” value is “inactive”.

`CCCCCCCCN1CCC2(CC1)O[C@@H](CCO)Cc1ccccc12`: the pIC50 in assay [1] was under 5.00. Besides, the pKi was 7.62 in assay [7] and 7.17 in assay [2].

On to `OCC[C@H]1Cc2ccccc2C2(CCN(CCCc3ccccc3)CC2)O1`, for which the pIC50 in assay [1] was under 5.00. In addition, the pKi in assay [2] is 5.91.

In assay [7], `FCC[C@@H]1OC2(CCN(Cc3ccccc3)CC2)c2ccccc21` showed a pKi of 8.64.

Consider `CCCCCCCCN1CCC2(CC1)OC(CCO)Cc1ccccc12` (racemic), for which the inhibition entry in assay [3] was “Active”. For the same compound, the inhibition entry (in assay [4]; in the assay with Yarrowia lipolytica [5]) was “inactive” throughout. Further, the “growth inhibition (GI)” value in the assay with Yarrowia lipolytica [6] is “inactive”.

As to `COC(=O)C[C@H]1Cc2ccccc2[C@@H](CCN2CCCCC2)O1`, the pIC50 in assay [1] is under 5.00. The compound also had a pKi in assay [7] of 6.25. The compound also showed an inhibition in assay [8] of 13%.

For the compound `COC(=O)C[C@H]1Cc2ccccc2[C@@H](CCN2CCC(c3ccccc3)CC2)O1`, in assay [1], the pIC50 is under 5.00. Further, the results for the pKi in assay [7] and in assay [2] were 7.48 and 6.28, respectively.

With `OCC[C@@H]1Cc2ccccc2C2(CCN(CC3CCCCC3)CC2)O1`, in assay [1], the pIC50 is under 5.00. The pKi in assay [2] is 6.21.

In assay [1], `COC(=O)C[C@@H]1Cc2ccccc2[C@H](CCN2CCC(c3ccccc3)CC2)O1` had a pIC50 of under 5.00. The values for the pKi in assay [7] and in assay [2] were 7.37 and 7.49, respectively.

As to `CCCCCCCCN1CCC2(CC1)O[C@H](CCO)Cc1ccccc12`, the pIC50 in assay [1] is under 5.00. Also, the pKi is 7.25 in assay [7] and 6.59 in assay [2].

In assay [1], `OCC[C@@H]1Cc2ccccc2C2(CCN(CCCc3ccccc3)CC2)O1` gave a pIC50 of under 5.00. In assay [2], the pKi was 6.28.

In the case of `FCC[C@H]1OC2(CCN(Cc3ccccc3)CC2)c2ccccc21`, in assay [7], the pKi was 9.24.

Turning to `OCCC1Cc2ccccc2C2(CCN(CCCc3ccccc3)CC2)O1` (racemic), the inhibition result in assay [3] was “Active”. Further, the inhibition entry (in assay [4]; in the assay with Yarrowia lipolytica [5]) was “inactive” in each case. For the same compound, the “growth inhibition (GI)” value in the assay with Yarrowia lipolytica [6] was “inactive”.

For `COC(=O)C[C@@H]1Cc2ccccc2[C@H](CCN2CCCCC2)O1`, in assay [1], the pIC50 was under 5.00. In addition, the pKi in assay [7] is 6.07. The inhibition in assay [8] stood at 39%.

In assay [1], `OCC[C@H]1Cc2ccccc2C2(CCN(Cc3ccccc3)CC2)O1` showed a pIC50 of under 5.00. In assay [8], this compound displayed an inhibition of 21%.

Take `OCC[C@@H]1Cc2ccccc2C2(CCN(Cc3ccccc3)CC2)O1`: the pIC50 in assay [1] is under 5.00. The inhibition in assay [8] is 9%.

The pIC50 is the IC50 on a negative log10 scale, so that one unit is a factor of ten. Read a low pIC50 as a large IC50. What is called pKi is the Ki on a negative log10 scale, so that one unit is a factor of ten. Lower therefore signals a large Ki. Usually inhibition stands for the change of the read-out against control, counted positive when it falls.
